Data as given in publication PMC3553303 (Biochemical pharmacology, 2012).

How the values were obtained:
FPR2 [1] = molecular target: T1, FPR2 (Homo sapiens, UniProt P25090); experiment: PathHunter β-arrestin recruitment, FPR2-CHO-K1 cells; assay type: cell-based; conditions: read-out: β-arrestin recruitment EC50
T1 sequence (P25090 1-351): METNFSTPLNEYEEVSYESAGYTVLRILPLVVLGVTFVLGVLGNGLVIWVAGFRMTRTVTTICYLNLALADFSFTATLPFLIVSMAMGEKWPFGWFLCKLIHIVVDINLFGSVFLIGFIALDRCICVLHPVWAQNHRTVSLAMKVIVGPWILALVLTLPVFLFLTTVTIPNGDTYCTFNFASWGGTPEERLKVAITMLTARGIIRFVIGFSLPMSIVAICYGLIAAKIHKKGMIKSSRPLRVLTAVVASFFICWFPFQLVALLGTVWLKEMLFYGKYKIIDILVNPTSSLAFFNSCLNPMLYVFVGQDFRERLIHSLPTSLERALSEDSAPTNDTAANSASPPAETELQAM
In short: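 The assay used the PathHunter enzyme-fragment complementation format in FPR2-transfected CHO-K1 cells. Thawed cells were plated at 5000/well in the kit medium and held 48 h at 37 °C with 5% CO2. Test compound was serially diluted at constant DMSO and added for 90 min at 37 °C, then detection reagent for 60 min at room temperature. Chemiluminescence was read.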

FPR2 [2] = molecular target: T1, FPR2; experiment: Ca2+ mobilization in FPR2-HL-60 cells; assay type: cell-based; conditions: percentage of the response induced by 5 nM WKYMVM
human neutrophils = experiment: Neutrophil chemotaxis assay; assay type: cell-based; conditions: read-out: Neutrophils Chemotaxis EC50, N.A. = non-active
FPR1 [3] = molecular target: T2, FPR1 (Homo sapiens, UniProt P21462); experiment: PathHunter β-arrestin recruitment, FPR1-CHO-K1 cells; assay type: cell-based; conditions: read-out: β-arrestin recruitment EC50
T2 sequence (P21462 1-350): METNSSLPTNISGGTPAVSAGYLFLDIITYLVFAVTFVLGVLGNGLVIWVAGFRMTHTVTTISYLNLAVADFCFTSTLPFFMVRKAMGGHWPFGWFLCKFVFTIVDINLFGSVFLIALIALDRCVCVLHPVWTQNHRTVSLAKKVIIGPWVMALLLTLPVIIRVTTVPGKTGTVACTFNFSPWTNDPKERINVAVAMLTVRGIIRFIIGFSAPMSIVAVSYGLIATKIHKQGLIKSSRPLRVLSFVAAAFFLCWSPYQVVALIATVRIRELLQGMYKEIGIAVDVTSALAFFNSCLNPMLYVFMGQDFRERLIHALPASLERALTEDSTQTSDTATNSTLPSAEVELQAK

bombesin receptor (BB2) = bombesin receptor (BB2) (Homo sapiens, UniProt P30550); assay type: binding; conditions: read-out: Ki, displacement of [125I][Tyr4]bombesin; PC3 cells
FPR1 [4] = molecular target: T2, FPR1; experiment: Ca2+ mobilization in FPR1-HL-60 cells; assay type: cell-based; conditions: percentage of the response induced by 5 nM fMLF

bombesin receptor (BB2), sequence (P30550 whole entry): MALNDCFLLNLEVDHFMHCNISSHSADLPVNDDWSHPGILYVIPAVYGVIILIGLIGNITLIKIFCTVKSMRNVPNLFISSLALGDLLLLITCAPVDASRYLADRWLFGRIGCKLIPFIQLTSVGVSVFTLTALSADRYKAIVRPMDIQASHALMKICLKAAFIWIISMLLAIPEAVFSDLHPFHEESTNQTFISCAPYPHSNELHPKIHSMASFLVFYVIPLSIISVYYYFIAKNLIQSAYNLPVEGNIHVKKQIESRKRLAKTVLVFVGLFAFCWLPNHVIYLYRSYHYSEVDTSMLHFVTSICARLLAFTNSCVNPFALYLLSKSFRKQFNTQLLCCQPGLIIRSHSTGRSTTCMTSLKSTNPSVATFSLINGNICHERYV

For `C[C@@](Cc1c[nH]c2ccccc12)(NC(=O)Nc1ccc([N+](=O)[O-])cc1)C(=O)NCC1(c2ccccn2)CCCCC1` [PD168368], the EC50 (FPR2 [1]) was 11.1 ± 2.8 µM, the “Ca2+ Mobilization in HL-60 cells FPR2 Efficacy” value (FPR2 [2]) was 75% and the EC50 (human neutrophils) was 700 ± 150 nM.
For `COc1ccc(C2(CNC(=O)[C@](C)(Cc3c[nH]c4ccccc34)NC(=O)Nc3ccc([N+](=O)[O-])cc3)CCCCC2)nc1` [PD176252], the EC50 (FPR1 [3]) was 3.8 ± 1.1 µM, the EC50 (FPR2 [1]) was 8.8 ± 2 µM and the Ki (bombesin receptor (BB2)) was 66 nM. For the same compound, the “Ca2+ Mobilization in HL-60 cells FPR2 Efficacy” value (FPR2 [2]) was 90%, the “Ca2+ Mobilization in HL-60 cells FPR1 Efficacy” value (FPR1 [4]) was 100% and the EC50 (human neutrophils) was 810 ± 220 nM.
